Data published in ChEMBL document CHEMBL1158886, “Melophlins C-O, thirteen novel tetramic acids from the marine sponge Melophlus sarassinorum” (J Nat Prod, 2003).
Values after ≈ are worked out from the molar mass of the structure shown. Active and inactive are the calls of the source. The calls are words filed in the database; no cut-off is given here.

Assays:
TF-1 = experiment: Cytotoxicity against human TF1 cells; assay type: functional, cell-based
Staphylococcus aureus = experiment: Antimicrobial activity against Staphylococcus aureus ATCC 25923 at 5 and 10 ug after 24 hrs by agar diffusion method; assay type: functional, organism-based
Outline: (§1)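 Paper disks (5 mm) loaded with 5 or 10 µg of compound in MeOH, set on LB agar plates seeded with the test bacterium. Incubated 24 h at 37 °C, then inhibition zone diameters recorded. Disks carrying solvent only served as controls.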

HeLa = experiment: Cytotoxicity against human HeLa cells; assay type: functional, cell-based
Candida albicans = experiment: Antimicrobial activity against Candida albicans at 5 and 10 ug after 24 hrs by agar diffusion method; assay type: functional, organism-based
Outline: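 Disks (5 mm) carrying 5 or 10 µg of compound in MeOH were placed on YPD agar plates inoculated with C. albicans. Inhibition zones were read after 24 h at 27 °C. Solvent-only disks served as controls.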

Artemia salina = experiment: Toxicity against Artemia salina; assay type: organism-based
Bacillus subtilis = experiment: Antimicrobial activity against Bacillus subtilis 168 at 5 and 10 ug after 24 hrs by agar diffusion method; assay type: functional, organism-based; outline: as §1

Q: How did the Activity (TF-1) turn out when `CCCCCCCC(C)CCC/C(O)=C1\C(=O)C(C)N(C)C1=O` (configuration not stated) [MELOPHLIN C] was run?
A: inactive

Q: What about the Activity (Staphylococcus aureus) of the same compound?
A: Active

Q: What about the Activity (HeLa) of the same compound?
A: inactive

Q: And the Activity (Candida albicans)?
A: Active

Q: What about the IC50 (Artemia salina) of the same compound?
A: 36.6 µg/mL (≈ 113 µM)

Q: What about the Activity (Bacillus subtilis) of the same compound?
A: Active

Q: Which Activity (TF-1) does the source give for `CC(C)CCCCCCCCCCCC/C(O)=C1\C(=O)CN(C)C1=O` here?
A: inactive

Q: What about the Activity (HeLa) of the same compound?
A: inactive

Q: How did the Activity (TF-1) turn out when `CCCCCCCCCCCCC/C(O)=C1\C(=O)CN(C)C1=O` [MELOPHLIN G] was run?
A: inactive

Q: And the Activity (HeLa)?
A: inactive

Q: And the IC50 (Artemia salina)?
A: 48.8 µg/mL (≈ 151 µM)

Q: `CCC(C)CCCCCCCC/C(O)=C1\C(=O)C(C)N(C)C1=O` (configuration not stated) was tested. Which Activity (TF-1) did it give?
A: inactive

Q: And the Activity (HeLa)?
A: inactive

Q: Which Activity (TF-1) does the source give for `CC(C)CCCCCCCCC/C(O)=C1\C(=O)C(C)N(C)C1=O` (configuration not stated) here?
A: inactive

Q: What about the Activity (HeLa) of the same compound?
A: inactive

Q: Which results are given for `CCCCCCCCCCC/C(O)=C1\C(=O)C(C)N(C)C1=O` (configuration not stated)?
A: Activity (TF-1): inactive; Activity (HeLa): inactive

Q: How did the Activity (TF-1) turn out when `CCC(C)CCCCCCCCCC/C(O)=C1\C(=O)CN(C)C1=O` (configuration not stated) [MELOPHLIN I] was run?
A: inactive

Q: What about the Activity (HeLa) of the same compound?
A: inactive

Q: What about the IC50 (Artemia salina) of the same compound?
A: 52.6 µg/mL (≈ 156 µM)

Q: Which Activity (TF-1) does the source give for `CC(C)CCCCCCCCCCC/C(O)=C1\C(=O)CN(C)C1=O` here?
A: inactive

Q: What about the Activity (HeLa) of the same compound?
A: inactive
